Three molecules from PMC5969509 (Chemical Science, 2018) can be followed below.

The target of test [1] is catalytic domain of PHD2 (residues 181–426, tPHD2) with N-terminal His-tag and C-terminal biotinylation (tPHD2_(HisBio)) (human) (UniProt Q9GZT9). Nature of the test: BLI. (Biolayer interferometry detects binding as a change in optical thickness at a sensor tip.)
The target is the same in test [2]. Kind of test: BLI. This is another data set of the same source.
Test [3] concerns PHD2:HIF1-α complex. Nature of the test: 3CBt capture of PHD:HIF1-α complex from RCC4 cell lysates. Type of test: binding. To be noted: RCC4 cells in hypoxia, 3CBt 52 µM, western blot. (A western blot detects proteins with antibodies after separation by electrophoresis.)
Test [4] has as its system PHD2. Nature of the test: 3CBt capture. Type of test: binding, human.
Test [5] concerns PHD1. Kind of test: 3CBt capture. It is filed as binding, human. The following applies: protein 10 µM, 3CBt 26 µM, Coomassie SDS-PAGE.
For test [6], the system named is PHD3. Nature of the test: 3CBt capture. To be noted: 3CBt 26 µM. Type of test: binding, human.
The subject of test [7] is KDM4A. Kind of test: Biolayer interferometry, binding to KDM4A. Set-up: species or system human. To be noted: BLI, 3-fold dilution series. The method in brief: (§1)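 Recombinant protein (tPHD2HisBio or KDM4A) was expressed in E. coli BL21 (DE3) and loaded onto biosensors. Binding was measured by biolayer interferometry as cycles of association and dissociation across a dilution series of test peptide. A DMSO-only sensor included in each run was subtracted to correct for drift, and the traces were fitted globally.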

Test [8] deals with tPHD2HisBio (catalytic domain of PHD2, residues 181-426) (Homo sapiens, UniProt Q9GZT9). Nature of the test: Biolayer interferometry, tPHD2HisBio immobilised via C-terminal biotin. Type of test: binding. An outline of the steps: as §1
In test [9] the target is tPHD2 (Homo sapiens, UniProt Q9GZT9). Kind of test: Biolayer interferometry, tPHD2 immobilised via N-terminal His-tag. It is filed as binding. The following applies: BLI; tPHD2 denatured chemically or thermally.

Like-named read-outs stand apart in the source and are kept apart here. Positions of bridges follow the written chain, without caps; N, C: chain ends. Non-standard residues stand in square brackets, D forms with d. Residues, ends and D or L forms follow the SMILES beside them.

tPHD2HisBio (catalytic domain of PHD2, residues 181-426), sequence (Q9GZT9 181-426): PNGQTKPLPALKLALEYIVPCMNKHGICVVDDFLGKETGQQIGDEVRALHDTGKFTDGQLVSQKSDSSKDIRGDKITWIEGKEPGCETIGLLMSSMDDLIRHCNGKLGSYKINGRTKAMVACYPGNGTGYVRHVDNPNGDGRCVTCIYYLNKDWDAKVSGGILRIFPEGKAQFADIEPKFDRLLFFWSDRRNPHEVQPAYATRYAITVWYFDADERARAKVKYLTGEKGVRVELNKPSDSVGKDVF
catalytic domain of PHD2 (residues 181–426, tPHD2) with N-terminal His-tag and C-terminal biotinylation (tPHD2_(HisBio)) (human), sequence (Q9GZT9 181-426): as above
tPHD2, sequence (Q9GZT9 181-426): as above

On to “C-terminal oxygen dependent domain (CODD), a fragment peptide of HIF1-α”, for which the Kd (as a rule, a measure of binding affinity in units of concentration) in test [1] stood at 5.2 µM; in test [2] it was 6.3 µM.
Take “DYVWL T DT W VL SRTCGSGSGSZ (sidechain bridge or staple) [3CBt]”: the “co-purification of HIF1-α and PHDs at endogenous levels” value in test [3] is “could co-purify HIF1-α and PHDs at endogenous levels”. The “capture of endogenous PHD2 from Hep3B cell lysates” value in test [4] (hypoxic (1% O2) Hep3B cells, western blot, 3CBt 13 µM) is recorded as “could be captured”. In test [4] (protein 10 µM, 3CBt 26 µM, Coomassie SDS-PAGE), the “recovery of recombinant full-length PHD2” value was “recovered in a 3CBt-dependent manner”. Besides, the “recovery of isolated recombinant tPHD2” value in [4] (streptavidin magnetic beads, Coomassie SDS-PAGE, tPHD2 100 nM, 3CBt 520 nM) is “High levels of tPHD2 recovery”. The “capture of recombinant full length PHD1” value in test [5] was “able to capture”. Moreover, in test [6] (hypoxic conditions, western blot), the “capture of endogenous PHD3 from Hep3B cell lysates” value is “able to affinity purify”. In addition, the “capture of recombinant full length PHD3” value in [6] (protein 10 µM, Coomassie SDS-PAGE) is recorded as “able to capture”.
`CC(C)C[C@@H]1NC(=O)[C@H](Cc2c[nH]c3ccccc23)NC(=O)[C@H](C(C)C)NC(=O)[C@@H](Cc2ccc(O)cc2)NC(=O)CSC[C@@H](C(N)=O)NC(=O)[C@H]([C@@H](C)O)NC(=O)[C@H](CCCNC(=N)N)NC(=O)[C@H](CO)NC(=O)[C@H](CC(C)C)NC(=O)[C@H](C(C)C)NC(=O)[C@H](Cc2c[nH]c3ccccc23)NC(=O)[C@H]([C@@H](C)O)NC(=O)[C@H](CC(=O)O)NC(=O)[C@H]([C@@H](C)O)NC1=O` [3C] ({CH2CO}-[dY]VWLTDTWVLSRTC-NH2; thioether N-14): the “binding to KDM4A” value in test [7] was “almost no detectable binding”. Besides, the Kd in test [8] was 0.27 nM. Also, the “dissociative half-life t1/2” value in test [8] (BLI, C-terminal biotin immobilisation) came out at 68 min. Besides, the “binding to denatured tPHD2” value in [9] is given as “abolished”.
